For series [1], the system named is CHO-AA8. The series can be described thus: Cytotoxicity in chinese hamster ovary tumor cell line-AA8, by growth inhibition assay. The series is classed as functional, cell-based. To be noted: Cricetulus griseus. The essentials: (§1)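 Log-phase monolayers in α-MEM with 5% FBS, no antibiotics; seeded at 200 (AA8), 300 (UV4) or 50 (EMT6) cells/well. After 24 h, exposed to drug (DMSO stock, final DMSO <1%, medium pH 7.4) for 4 h at 37 °C, 5% CO₂, aerobic. Washed, then regrown 4 days. Methylene blue staining read cell density. IC50 = 50% growth inhibition versus same-plate controls.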

Series [2] is described as follows: Solubility in 0.1 M phosphate buffer (pH 7.0) at room temperature. The series is classed as physicochemical. To be noted: read-out: S. The essentials: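 Solid suspended in 0.1 M phosphate buffer pH 7.0, sonicated 5 min at room temperature, centrifuged 5 min. Supernatant assayed by HPLC against a standard curve of known concentrations in acetonitrile. Three determinations, averaged.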

For series [3], the system named is EMT6. The series is described as follows: Cytotoxicity in murine mammary carcinoma tumor cell line-EMT6, by growth inhibition assay. The series is classed as functional, cell-based. To be noted: Mus musculus. The method, boiled down:
as §1

Series [4] concerns SK-OV-3. The series can be described thus: Cytotoxicity in human ovarian tumor cell line-SKOV3, by growth inhibition assay. The series is classed as functional, cell-based. The method, boiled down:
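SKOV3 log-phase monolayers in α-MEM with 5% FBS, no antibiotics; 600 cells/well. After 24 h, 4 h aerobic drug exposure at 37 °C, 5% CO₂ (DMSO stock, final DMSO <1%, medium pH 7.4). Washed, then regrown 5 days. Methylene blue staining gave cell density. IC50 = 50% growth inhibition versus controls on the same plate.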

In series [5] the test system is UV4. The series can be described thus: Cytotoxicity in chinese hamster ovary tumor cell line -UV4 (repair deffective ERCC-1 mutant), by growth inhibition assay. The series is classed as functional, cell-based. To be noted: Cricetulus griseus. The method, boiled down: as §1

≈ marks a conversion by molar mass, not a printed value.

For the molecule `COc1cc(OCCN(C)C)c2[nH]c(C(=O)N3CC(CCl)c4ccc(N)cc43)cc2c1` (stereo not given), the IC50 in series [1] is 0.14 µM; in series [3] it was 0.09 µM; in series [4], 0.16 µM; in series [5], 0.029 µM. In addition, the solubility in series [2] amounted to 47 µM (≈ 20.8 µg/mL).
As to `COc1ccc2oc(S(=O)(=O)N3CC(CCl)c4ccc(N)cc43)cc2c1` (stereo not given), the IC50 in series [1] worked out at 6.6 µM; in series [3], 2.6 µM; in series [4], 4.4 µM; in series [5], 2.8 µM.
In the case of `COc1ccc2[nH]c(C(=O)N3CC(CCl)c4ccc(N)cc43)cc2c1` (stereo not given), the IC50 in series [1] worked out at 0.31 µM; in series [3] it was 0.23 µM; in series [4] it was 0.67 µM; in series [5], 0.047 µM. For the same molecule, the solubility in series [2] was 23 µM (≈ 8.18 µg/mL).
With `COc1ccc2oc(C(=O)N3CC(CCl)c4ccc(N)cc43)cc2c1` (stereo not given), the IC50 is 0.88 µM in series [1], 0.64 µM in series [3], 1.1 µM in series [4] and 0.12 µM in series [5].
Regarding `COc1ccc2[nH]c(S(=O)(=O)N3CC(CCl)c4ccc(N)cc43)cc2c1` (stereo not given), the IC50 in series [1] was 8.2 µM; in series [3], 4.9 µM; in series [4] it was 2.7 µM; in series [5], 4.3 µM.
For `COc1cc2cc(C(=O)N3CC(CCl)c4ccc(N)cc43)[nH]c2c(OC)c1OC` (stereo not given), the IC50 in series [1] worked out at 0.35 µM; in series [3], 0.27 µM; in series [4], 0.63 µM; in series [5] it was 0.055 µM. The solubility in series [2] worked out at 32 µM (≈ 13.3 µg/mL).
Consider `Nc1ccc2c(c1)N(C(=O)c1cc3cc(NC(=O)c4cc5ccccc5o4)ccc3[nH]1)CC2CCl` (stereo not given), for which the IC50 was determined as 0.16 µM in series [1], 0.19 µM in series [3], 0.6 µM in series [4] and 0.087 µM in series [5].
Turning to `COc1cc2cc(C(=O)N3CC(CCl)c4ccc(N)cc43)[nH]c2cc1OCCN(C)C` (stereo not given), the IC50 in series [1] turned out to be 0.22 µM; in series [3], 0.11 µM; in series [4], 0.15 µM; in series [5], 0.039 µM. For the same molecule, the solubility in series [2] is above 1200 µM.
Take `CN(C)CCOc1ccc2[nH]c(C(=O)N3CC(CCl)c4ccc(N)cc43)cc2c1` (stereo not given): the IC50 in series [1] worked out at 0.16 µM; in series [3] it was 0.12 µM; in series [4], 0.26 µM; in series [5] it was 0.044 µM. For the same molecule, the solubility in series [2] was 700 µM (≈ 289 µg/mL).
With `CCCC(=O)Nc1cc(/C=C/C(=O)N2CC(CCl)c3ccc(N)cc32)n(C)c1` (stereo not given), the IC50 in series [1] was found to be 2.1 µM; in series [3], 0.91 µM; in series [4], 1.9 µM; in series [5], 0.31 µM.

The record behind these values is ChEMBL document CHEMBL1132190, “Synthesis of 1-substituted 3-(chloromethyl)-6-aminoindoline (6-amino-seco-CI) DNA minor groove alkylating agents and structure-activity relationships for their cytotoxicity” (J Med Chem, 1999).
